From ChEMBL document CHEMBL1143603, “Identification and characterization of novel benzil (diphenylethane-1,2-dione) analogues as inhibitors of mammalian carboxylesterases” (J Med Chem, 2005) come the findings set out here.

The target of test [1] is T1, Liver carboxylesterase 1 (Homo sapiens, UniProt P23141).
T1 sequence (P23141 whole entry): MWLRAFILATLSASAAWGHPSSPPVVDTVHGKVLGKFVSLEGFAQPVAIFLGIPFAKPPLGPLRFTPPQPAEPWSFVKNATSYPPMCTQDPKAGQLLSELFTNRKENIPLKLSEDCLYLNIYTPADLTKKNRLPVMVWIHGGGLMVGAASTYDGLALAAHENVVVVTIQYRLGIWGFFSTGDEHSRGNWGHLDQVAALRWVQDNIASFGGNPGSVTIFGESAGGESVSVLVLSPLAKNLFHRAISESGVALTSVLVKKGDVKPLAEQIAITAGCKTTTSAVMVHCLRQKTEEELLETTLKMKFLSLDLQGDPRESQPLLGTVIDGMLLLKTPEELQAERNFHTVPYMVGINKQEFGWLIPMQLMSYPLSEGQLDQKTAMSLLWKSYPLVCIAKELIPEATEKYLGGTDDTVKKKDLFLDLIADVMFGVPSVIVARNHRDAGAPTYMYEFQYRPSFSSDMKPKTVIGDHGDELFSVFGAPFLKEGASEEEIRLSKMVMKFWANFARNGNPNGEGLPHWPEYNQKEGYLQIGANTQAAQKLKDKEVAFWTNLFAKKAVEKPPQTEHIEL
Kind of test: Inhibition constant against human liver carboxylesterase 1 using o-NPA (nitrophenyl acetate). An outline of the steps:
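Purified hCE1 was assayed in multiwell plates with 3 mM o-nitrophenyl acetate, with enzyme added last. Absorbance change at 420 nm was read every 15 s for 5 min and compared with no-inhibitor wells. Inhibitor concentrations started at 1 pM, and assays were run in duplicate with 50 µM BNPP and DMSO/no-enzyme controls. Ki came from fitting to a partially competitive inhibition equation.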

Test [2] concerns the target T2, Liver carboxylesterase 1 (Oryctolagus cuniculus, UniProt P12337).
T2 sequence (P12337 whole entry): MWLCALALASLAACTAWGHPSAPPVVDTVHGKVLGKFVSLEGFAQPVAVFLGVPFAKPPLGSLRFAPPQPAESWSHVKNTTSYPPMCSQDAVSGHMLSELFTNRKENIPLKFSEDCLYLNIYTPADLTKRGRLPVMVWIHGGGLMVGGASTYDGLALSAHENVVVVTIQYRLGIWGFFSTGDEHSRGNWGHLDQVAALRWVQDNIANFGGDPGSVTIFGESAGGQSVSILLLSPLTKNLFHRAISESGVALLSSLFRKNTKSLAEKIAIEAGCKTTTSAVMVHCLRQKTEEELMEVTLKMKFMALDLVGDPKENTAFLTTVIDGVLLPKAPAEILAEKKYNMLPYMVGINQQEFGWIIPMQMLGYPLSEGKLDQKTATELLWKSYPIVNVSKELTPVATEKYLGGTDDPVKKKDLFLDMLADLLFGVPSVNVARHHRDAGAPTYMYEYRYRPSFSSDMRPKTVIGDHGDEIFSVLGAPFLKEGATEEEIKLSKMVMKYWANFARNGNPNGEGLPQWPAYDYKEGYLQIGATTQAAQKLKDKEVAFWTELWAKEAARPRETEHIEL
Kind of test: Inhibition constant against rabbit liver carboxylesterase using CPT-11. An outline of the steps:
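Purified rabbit CE was used with CPT-11 as the substrate. CPT-11 and SN-38 were quantified by HPLC with fluorescence detection.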

The target of test [3] is T2, Liver carboxylesterase 1. Description: Inhibition constant against rabbit liver carboxylesterase using 4-MUA (4-methylumbelliferone acetate). The essentials: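 Pure enzyme (hCE1 or rabbit CE) was incubated with 0.75 mM 4-methylumbelliferone acetate in 50 mM Hepes, pH 7.4. 4-Methylumbelliferone release was read fluorimetrically (excitation 365 nm, emission 460 nm) over 1 min, where the rate was linear. Inhibitor dilution series were run, and Ki was obtained by fitting fractional inhibition to a partially competitive inhibition equation.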

The target of test [4] is T1, Liver carboxylesterase 1. Description: Inhibition constant against human liver carboxylesterase 1 using 4-MUA (4-methylumbelliferone acetate). An outline of the steps:
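Pure enzyme (hCE1 or rabbit CE) was incubated with 0.75 mM 4-methylumbelliferone acetate in 50 mM Hepes, pH 7.4. Inhibitor dilution series were run, and Ki was obtained by fitting fractional inhibition to a partially competitive inhibition equation.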

In test [5] the target is T2, Liver carboxylesterase 1. Kind of test: Inhibition constant against rabbit liver carboxylesterase (rCE) using nitrophenyl acetate (o-NPA) as substrate. The essentials: (§1)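 Pure rCE prepared per earlier work. Spectrophotometric multiwell assay with 3mM o-NPA. Inhibitor and substrate were dispensed first, then enzyme was added. A420 was read every 15 s for 5 min and compared with no-inhibitor wells. Inhibitor range started at 1 pM. Duplicates, with 50 µM BNPP and DMSO/no-enzyme controls. Ki came from a partially competitive inhibition equation fit.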

For test [6], the target named is T2, Liver carboxylesterase 1. Kind of test: Inhibition constant against rabbit liver carboxylesterase using o-NPA (nitrophenyl acetate). The essentials: as §1
In test [7] the target is T1, Liver carboxylesterase 1. Kind of test: Inhibition constant against human liver carboxylesterase 1 (hCE1) using nitrophenyl acetate (o-NPA) as substrate.
The next test deals with Cholinesterase (Homo sapiens, UniProt P06276). Kind of test: Inhibition constant against human Butyrylcholinesterase (hBuChE) using butyrylthiocholine (BuTCh) as substrate.
For the next test, the target named is T3, Cocaine esterase (Homo sapiens, UniProt O00748).
T3 sequence (O00748 whole entry): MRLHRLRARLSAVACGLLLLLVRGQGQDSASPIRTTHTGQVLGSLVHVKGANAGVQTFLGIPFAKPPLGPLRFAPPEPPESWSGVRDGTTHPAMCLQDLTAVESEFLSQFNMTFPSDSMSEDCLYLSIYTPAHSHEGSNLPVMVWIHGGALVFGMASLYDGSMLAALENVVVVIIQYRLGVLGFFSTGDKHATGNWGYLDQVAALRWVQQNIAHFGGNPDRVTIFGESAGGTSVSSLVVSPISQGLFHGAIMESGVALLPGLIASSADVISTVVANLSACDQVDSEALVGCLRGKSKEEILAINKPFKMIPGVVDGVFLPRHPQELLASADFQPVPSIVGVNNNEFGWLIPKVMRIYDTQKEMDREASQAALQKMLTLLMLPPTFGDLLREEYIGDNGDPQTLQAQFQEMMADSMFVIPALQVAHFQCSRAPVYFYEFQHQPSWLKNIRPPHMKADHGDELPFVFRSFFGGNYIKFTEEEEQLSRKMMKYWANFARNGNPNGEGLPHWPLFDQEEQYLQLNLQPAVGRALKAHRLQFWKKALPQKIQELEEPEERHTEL
Kind of test: Inhibition constant against human intestinal carboxylesterase 2 (hiCE) using nitrophenyl acetate (o-NPA) as substrate.

In the next test the target is Acetylcholinesterase (Homo sapiens, UniProt P22303). Kind of test: Inhibition constant against human Acetylcholinesterase (hAcChE) using acetylthiocholine (AcTCh) as substrate.

One may read the Ki as the dissociation constant of the complex between target and ligand, obtained from inhibition or displacement.

Sequence of Cholinesterase (P06276 whole entry): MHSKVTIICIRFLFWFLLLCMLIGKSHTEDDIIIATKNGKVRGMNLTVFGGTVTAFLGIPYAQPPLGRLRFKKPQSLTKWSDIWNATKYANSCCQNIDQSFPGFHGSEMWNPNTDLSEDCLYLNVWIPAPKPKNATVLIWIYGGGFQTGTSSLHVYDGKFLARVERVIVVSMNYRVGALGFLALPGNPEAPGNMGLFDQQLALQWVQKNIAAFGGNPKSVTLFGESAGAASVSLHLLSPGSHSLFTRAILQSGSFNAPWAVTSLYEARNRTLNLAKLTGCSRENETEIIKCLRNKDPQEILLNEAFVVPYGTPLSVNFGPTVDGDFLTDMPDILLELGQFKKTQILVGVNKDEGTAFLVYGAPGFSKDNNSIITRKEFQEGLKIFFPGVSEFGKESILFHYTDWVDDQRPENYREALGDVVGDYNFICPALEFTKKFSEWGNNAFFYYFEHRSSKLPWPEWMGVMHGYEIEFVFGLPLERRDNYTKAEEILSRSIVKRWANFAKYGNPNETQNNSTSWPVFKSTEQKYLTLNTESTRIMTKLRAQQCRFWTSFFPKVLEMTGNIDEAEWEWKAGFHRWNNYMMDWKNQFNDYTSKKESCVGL
Sequence of Acetylcholinesterase (P22303 whole entry): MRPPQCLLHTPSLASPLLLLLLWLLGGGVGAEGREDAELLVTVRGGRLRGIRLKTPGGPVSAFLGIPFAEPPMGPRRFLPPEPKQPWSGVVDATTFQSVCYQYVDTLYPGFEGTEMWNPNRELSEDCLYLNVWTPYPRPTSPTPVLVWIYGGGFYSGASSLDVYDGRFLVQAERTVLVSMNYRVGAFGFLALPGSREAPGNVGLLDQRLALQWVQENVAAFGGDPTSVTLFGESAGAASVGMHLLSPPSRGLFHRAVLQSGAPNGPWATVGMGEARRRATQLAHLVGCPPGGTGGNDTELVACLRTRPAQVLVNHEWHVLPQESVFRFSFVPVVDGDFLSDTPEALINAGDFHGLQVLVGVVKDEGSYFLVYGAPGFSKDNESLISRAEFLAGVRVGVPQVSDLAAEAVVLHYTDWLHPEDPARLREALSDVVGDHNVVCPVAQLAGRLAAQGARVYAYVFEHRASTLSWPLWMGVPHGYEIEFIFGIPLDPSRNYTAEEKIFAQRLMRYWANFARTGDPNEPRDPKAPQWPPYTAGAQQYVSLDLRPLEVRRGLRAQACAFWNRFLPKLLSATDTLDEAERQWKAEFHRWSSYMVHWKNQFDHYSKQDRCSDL

In the case of `O=C(C(=O)c1ccc(Cl)cc1)c1ccccc1`, the Ki at Liver carboxylesterase 1 [1] came out at 47.4 nM; on Liver carboxylesterase 1 [2], 52.5 nM; at Liver carboxylesterase 1 [3] it was 1.7 nM; at Liver carboxylesterase 1 [4], 5.4 nM; at Liver carboxylesterase 1 [5], 23.9 nM.

Consider `Cc1ccc(C(=O)C(=O)c2ccccc2)cc1[N+](=O)[O-]`, for which the Ki on Liver carboxylesterase 1 [1] worked out at 295 nM; at Liver carboxylesterase 1 [2], 24.1 nM; on Liver carboxylesterase 1 [3], 4 nM; on Liver carboxylesterase 1 [4] it was 7.5 nM; on Liver carboxylesterase 1 [5], 11.9 nM.

Turning to `O=C(C(=O)c1ccc(Cl)cc1)c1ccc(Cl)cc1`, the Ki on Liver carboxylesterase 1 [6] was 9.5 nM; on Liver carboxylesterase 1 [1], 182 nM; on Liver carboxylesterase 1 [7] it was 182 nM; on Liver carboxylesterase 1 [2] it was 43 nM; on Liver carboxylesterase 1 [3], 1.3 nM; on Liver carboxylesterase 1 [4], 1.6 nM. Also, the Ki on Liver carboxylesterase 1 [5] was 9.5 nM.

Regarding `O=C(C(=O)c1ccc(C(=O)C(=O)c2ccccc2)cc1)c1ccccc1`, the values for the Ki on Liver carboxylesterase 1 [2], on Liver carboxylesterase 1 [3] and at Liver carboxylesterase 1 [5] were 14.1 nM, 2.1 nM and 6.1 nM, respectively.

For the compound `O=C(C(=O)c1ccc(Br)cc1)c1ccc(Br)cc1`, the Ki on Liver carboxylesterase 1 [2] was 25 nM; on Liver carboxylesterase 1 [3] it was 0.17 nM; on Liver carboxylesterase 1 [4], 0.029 nM; at Liver carboxylesterase 1 [5], 4.1 nM.

For the compound `Cc1ccc(C(=O)C(=O)c2ccccc2)cc1C`, the Ki worked out at 99.1 nM at Liver carboxylesterase 1 [1]; 240 nM at Liver carboxylesterase 1 [2]; 4.4 nM at Liver carboxylesterase 1 [3]; 18.8 nM on Liver carboxylesterase 1 [4]; 108 nM at Liver carboxylesterase 1 [5].

Turning to `Oc1nc2cc(Cl)c(Cl)cc2nc1O` [2,3-DIHYDROXY-6,7-DICHLOROQUINOXALINE], the Ki at Liver carboxylesterase 1 [7], on Cholinesterase, on Cocaine esterase, on Acetylcholinesterase and on Liver carboxylesterase 1 [5] was more than 100000 nM each time.

`CC1C(=O)CCCC1=O`: the Ki at Liver carboxylesterase 1 [7], at Cholinesterase, at Cocaine esterase, at Acetylcholinesterase and on Liver carboxylesterase 1 [5] was more than 100000 nM each time.

Take `CC(=O)CCC(=O)c1ccccc1`: the Ki on Liver carboxylesterase 1 [7], on Cholinesterase, on Cocaine esterase, at Acetylcholinesterase and on Liver carboxylesterase 1 [5] was more than 100000 nM each time.

On to `[O-][S+](Cc1ccccc1)Cc1ccccc1`, for which the Ki at Liver carboxylesterase 1 [7], on Cholinesterase, on Cocaine esterase, at Acetylcholinesterase and on Liver carboxylesterase 1 [5] was more than 100000 nM each time.

On to `O=C1CCCC(=O)C1`, for which the inhibitory constant (Ki) on Liver carboxylesterase 1 [7], at Cholinesterase, at Cocaine esterase, at Acetylcholinesterase and on Liver carboxylesterase 1 [5] was more than 100000 nM each time.

In the case of `CCC(=O)C(C)=O` [2,3-PENTANEDIONE], the Ki at Liver carboxylesterase 1 [7], at Cholinesterase, at Cocaine esterase, at Acetylcholinesterase and at Liver carboxylesterase 1 [5] was more than 100000 nM in each case.

As to `CC1CC(C)(C)CC(=O)C1=O` (centres undefined), the inhibition constant Ki at Liver carboxylesterase 1 [7], at Cholinesterase, at Cocaine esterase, at Acetylcholinesterase and on Liver carboxylesterase 1 [5] was more than 100000 nM in each case.

Regarding `CC1C(=O)CCC1=O`, the Ki at Liver carboxylesterase 1 [7], on Cholinesterase, on Cocaine esterase, on Acetylcholinesterase and on Liver carboxylesterase 1 [5] was more than 100000 nM each time.

On to `CN(C)c1ccc(C(O)C(=O)c2ccccc2)cc1` (centres undefined), for which the Ki on Liver carboxylesterase 1 [7], on Cholinesterase, on Cocaine esterase, on Acetylcholinesterase and on Liver carboxylesterase 1 [5] was more than 100000 nM throughout.

On to `O=C1C=CC(=O)C=C1` [BENZOQUINONE], for which the Ki was more than 100000 nM on Liver carboxylesterase 1 [7]; 2050 nM on Cholinesterase; more than 100000 nM at Cocaine esterase; 955 nM at Acetylcholinesterase; more than 100000 nM at Liver carboxylesterase 1 [5].

In the case of `O=S(=O)(Cc1ccccc1)c1ccccc1` [BENZYLSULFONYLBENZENE], the Ki on Liver carboxylesterase 1 [7], at Cholinesterase, at Cocaine esterase, at Acetylcholinesterase and on Liver carboxylesterase 1 [5] was more than 100000 nM throughout.
